Measured values published in ChEMBL document CHEMBL1122207, “Antitumor agents. 2. Bisguanylhydrazones of anthracene-9,10-dicarboxaldehydes” (1982).

Assays:
Assay type in all cases: functional
Mus musculus [1] = species: Mus musculus; experiment: Cures is the number of survivors of the total treated mice (12) with P-388 leukemia, at 30 days.
Method in brief: (§1)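 BDF1 or CDF1 mice given 10^6 ascitic P-388 leukemia cells ip, then treated ip on days 1, 5 and 9. Cures are survivors over total treated at 30 days.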

Mus musculus [2] = species: Mus musculus; experiment: Cures is the number of survivors of the total treated mice (6) with L-1210 leukemia, at 30 days.
Mus musculus [3] = species: Mus musculus; experiment: Cures is the number of survivors of the total treated mice (10) with advanced B-16 melanoma, at 30 days.
Mus musculus [4] = species: Mus musculus; experiment: Cures is the number of survivors of the total treated mice (10) with B-16 melanoma, at 60 days.
Method in brief: (§2)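 BDF1 mice were implanted ip with a homogenate from 0.05 g of B-16 melanoma and dosed ip on days 1-9. Cures are survivors over total at 60 days.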

Mus musculus [5] = species: Mus musculus; experiment: Cures is the number of survivors of the total treated mice (10) with Colon 26, at 60 days.
Mus musculus [6] = experiment: Percent increase in median life span of BDF1 mice with B-16 melanoma at dose 6.25 mg/kg administered intraperitoneally; 1-9 days of ip treatment relative to tumor inoculation; details: BDF1, B16, ip, route intraperitoneal
Method in brief: (§3)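 BDF1 mice were implanted ip with a homogenate from 0.05 g of B-16 melanoma. Ip dosing ran on days 1-9, starting 24 h after implant, in dose-response studies following NCI protocols. The read-out was percent increase in life span (ILS). T/C ≥125% was taken as significant.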

Mus musculus [7] = experiment: Percent increase in median life span of BDF1 mice with Colon 26 at dose 6.2 mg/kg administered intraperitoneally; 1, 5, 9 days of ip treatment relative to tumor inoculation; details: BDF1, Colon 26, ip, 216 h, route intraperitoneal
Mus musculus [8] = experiment: Percent increase in median life span of BDF1 mice with L-1210 leukemia at dose 3.1 mg/kg administered intraperitoneally; 1, 5, 9 days of ip treatment relative to tumor inoculation; details: BDF1, L1210, ip, 216 h, route intraperitoneal
Method in brief: (§4)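 BDF1 or CDF1 mice given 10^6 ascitic leukemia cells ip, then dosed ip on days 1, 5 and 9. Read-out is percent increase in life span versus untreated controls. Cures were scored as survivors/total at 30 days; when cures reached 50% or more, the run was extended until a specific ILS could be calculated. T/C ≥125% counted as significant.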

Mus musculus [9] = experiment: Percent increase in median life span of BDF1 mice with P-388 leukemia at dose 12.5 mg/kg administered intraperitoneally; range 90-100%; range 90-100%, 1, 5, 9 days of ip treatment relative to tumor inoculation; details: BDF1, P388, ip, 216 h, route intraperitoneal; method in brief: as §4
Mus musculus [10] = experiment: Percent increase in median life span of BDF1 mice with advanced B-16 melanoma at dose 12.5 mg/kg administered intraperitoneally; 5, 9, 13 days of ip treatment relative to tumor inoculation; details: BDF1, B16, ip, 312 h, route intraperitoneal
Mus musculus [11] = species: Mus musculus; experiment: Number of survivors of the total treated mice with B-16 melanoma, at 60 days.; method in brief: as §2
Mus musculus [12] = species: Mus musculus; experiment: Anticancer activity measured as the number of survivors of the total treated mice with P-388 leukemia at 30 days.; method in brief: as §1
Mus musculus [13] = experiment: Percent increase in median life span of BDF1 mice with P-388 leukemia at dose 18.8 mg/kg administered intraperitoneally; details: BDF1, P388, ip, route intraperitoneal
Mus musculus [14] = species: Mus musculus; experiment: Cures is the number of survivors of the total treated mice (9) with P-388 leukemia, at 30 days.; method in brief: as §1
Mus musculus [15] = experiment: Percent increase in median life span of BDF1 mice with P-388 leukemia at dose 12.5 mg/kg administered intraperitoneally; details: BDF1, P388, ip, route intraperitoneal
Mus musculus [16] = experiment: Percent increase in median life span of BDF1 mice with B-16 melanoma at dose 1.5 mg/kg administered intraperitoneally; details: BDF1, B16, ip, route intraperitoneal; method in brief: as §3
Mus musculus [17] = species: Mus musculus; experiment: Cures is the number of survivors of the total treated mice (6) with advanced L-1210 leukemia, at 30 days.
Method in brief: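 Advanced L-1210 leukemia, with ip treatment on days 5, 9 and 13 relative to tumor inoculation.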

Mus musculus [18] = species: Mus musculus; experiment: Cures is the number of survivors of the total treated mice (8) with Colon 26, at 60 days.
Mus musculus [19] = experiment: Percent increase in median life span of BDF1 mice with Colon 26 at dose 25 mg/kg administered intraperitoneally; 1, 5, 9 days of ip treatment relative to tumor inoculation; details: BDF1, Colon 26, ip, 216 h, route intraperitoneal
Mus musculus [20] = experiment: Percent increase in median life span of BDF1 mice with P-388 leukemia at dose 100 mg/kg administered intraperitoneally; 1, 5, 9 days of ip treatment relative to tumor inoculation; details: BDF1, P388, ip, 216 h, route intraperitoneal; method in brief: as §4
Mus musculus [21] = experiment: Percent increase in median life span of BDF1 mice with advanced L-1210 leukemia at dose 200 mg/kg administered intraperitoneally; treatment day +2 iv; details: L1210
Mus musculus [22] = experiment: Percent increase in median life span of BDF1 mice with advanced P-388 leukemia at dose 25 mg/kg administered intraperitoneally; 4, 8, 12 days of ip treatment relative to tumor inoculation; details: P388, ip, 288 h, route intraperitoneal
Mus musculus [23] = experiment: Percent increase in median life span of BDF1 mice with madison lung 109 leukemia administered intraperitoneally
Mus musculus [24] = experiment: Percent increase in median life span of BDF1 mice with B-16 melanoma at dose 25 mg/kg administered intraperitoneally; 1-9 days of ip treatment relative to tumor inoculation; details: BDF1, B16, ip, route intraperitoneal; method in brief: as §3
Mus musculus [25] = experiment: Percent tumor inhibition at non-lethal dose was determined in BDF1 mice with madison lung 109 leukemia; 1, 5, 9 days of sc treatment relative to tumor inoculation
Mus musculus [26] = species: Mus musculus; experiment: Cures is the number of survivors of the total treated mice (20) with B-16 melanoma, at 60 days.; method in brief: as §2
Mus musculus [27] = species: Mus musculus; experiment: Cures is the number of survivors of the total treated mice (6) with P-388 leukemia, at 30 days.; method in brief: as §1
Mus musculus [28] = species: Mus musculus; experiment: Cures is the number of survivors of the total treated animals (12 mice) with P-388 leukemia, at 30 days.; method in brief: as §1
Mus musculus [29] = experiment: Percent increase in median life span of BDF1 mice with Colon 26 at dose 12.5 mg/kg administered intraperitoneally; 1, 5, 9 days of ip treatment relative to tumor inoculation; details: BDF1, Colon 26, ip, 216 h, route intraperitoneal
Mus musculus [30] = experiment: Percent increase in median life span of BDF1 mice with P-388 leukemia at dose 50 mg/kg administered intraperitoneally; range 25-91%; range 25-91%, 1, 5, 9 days of ip treatment relative to tumor inoculation; details: BDF1, P388, ip, 216 h, route intraperitoneal; method in brief: as §4
Mus musculus [31] = experiment: Percent increase in median life span of BDF1 mice with B-16 melanoma at dose 6 mg/kg administered intraperitoneally; range 100-167; 1-9 days of ip treatment relative to tumor inoculation; details: BDF1, B16, ip, route intraperitoneal; method in brief: as §3
Mus musculus [32] = experiment: Percent increase in median life span of BDF1 mice with advanced L-1210 leukemia administered intraperitoneally; treatment day +2 ip
Mus musculus [33] = experiment: Percent increase in median life span of BDF1 mice with P-388 leukemia at dose 160 mg/kg administered intraperitoneally; details: BDF1, P388, ip, route intraperitoneal
Mus musculus [34] = experiment: Percent increase in median life span of BDF1 mice with B-16 melanoma at dose 3.1 mg/kg administered intraperitoneally; details: BDF1, B16, ip, route intraperitoneal; method in brief: as §3
Mus musculus [35] = experiment: Percent increase in median life span of BDF1 mice with P-388 leukemia at dose 300 mg/kg administered intraperitoneally; details: BDF1, P388, ip, route intraperitoneal
Mus musculus [36] = experiment: Percent increase in median life span of BDF1 mice with B-16 melanoma at dose 300 mg/kg administered intraperitoneally; details: BDF1, B16, ip, route intraperitoneal; method in brief: as §3

`Cl.Cl.Clc1ccc2c(/C=N/NC3=NCCN3)c3ccccc3c(/C=N/NC3=NCCN3)c2c1` showed a Cures (Mus musculus [1]) of 2, a Cures (Mus musculus [2]) of 0 and a Cures (Mus musculus [3]) of 0. For the same compound, the Cures (Mus musculus [4]) was 4, the Cures (Mus musculus [5]) was 1 and the ILS at 6.25 mg/kg (Mus musculus [6]) was 206%. For the same compound, the ILS at 6.2 mg/kg (Mus musculus [7]) was 100%, the ILS at 3.1 mg/kg (Mus musculus [8]) was 37% and the ILS at 12.5 mg/kg (Mus musculus [9]) was 95%. It also gave an ILS at 12.5 mg/kg (Mus musculus [10]) of 32%.

With `Cc1ccc(C)c2c(/C=N/NC3=NCCN3)c3ccccc3c(/C=N/NC3=NCCN3)c12.Cl.Cl` the Cures (Mus musculus [11]) was 0, the Cures (Mus musculus [12]) was 0 and the ILS at 18.8 mg/kg (Mus musculus [13]) was 57%.

Work on `C(=N\NC1=NCC2(CC2)CN1)/c1c2ccccc2c(/C=N/NC2=NCC3(CC3)CN2)c2ccccc12.Cl.Cl` yielded a Cures (Mus musculus [14]) of 1, a Cures (Mus musculus [4]) of 4 and an ILS at 12.5 mg/kg (Mus musculus [15]) of 100%. It also gave an ILS at 1.5 mg/kg (Mus musculus [16]) of 127%.

For `CC1(C)CN=C(N/N=C/c2c3ccccc3c(/C=N/NC3=NCC(C)(C)CN3)c3ccccc23)NC1.Cl.Cl`, the Cures (Mus musculus [17]) was 0, the Cures (Mus musculus [18]) was 0 and the Cures (Mus musculus [4]) was 4. The ILS at 25 mg/kg (Mus musculus [19]) was 153%, the ILS at 100 mg/kg (Mus musculus [20]) was 205% and the ILS at 200 mg/kg (Mus musculus [21]) was 29%. The ILS at 25 mg/kg (Mus musculus [22]) was 88%, the ILS (Mus musculus [23]) was under 25% and the ILS at 25 mg/kg (Mus musculus [24]) was 143%. It also gave an Inhibition (Mus musculus [25]) of 31%.

`Cl.Cl.N=C(NCc1ccco1)N/N=C/c1c2ccccc2c(/C=N/NC(=N)NCc2ccco2)c2ccccc12` showed a Cures (Mus musculus [26]) of 6, a Cures (Mus musculus [27]) of 0 and a Cures (Mus musculus [28]) of 0. It also gave a Cures (Mus musculus [18]) of 0, an ILS at 12.5 mg/kg (Mus musculus [29]) of 109% and an ILS at 50 mg/kg (Mus musculus [30]) of 91%. It also gave an ILS at 6 mg/kg (Mus musculus [31]) of 167%, an ILS (Mus musculus [32]) of under 25% and an ILS at 25 mg/kg (Mus musculus [22]) of 56%.

`Cc1cc2c(/C=N/NC3=NCCN3)c3ccccc3c(/C=N/NC3=NCCN3)c2cc1C.Cl.Cl` was tested, and the Cures (Mus musculus [11]) was 0, the Cures (Mus musculus [12]) was 0 and the ILS at 160 mg/kg (Mus musculus [33]) was 77%. It also gave an ILS at 3.1 mg/kg (Mus musculus [34]) of 76%.

Compound `N/C(S)=N/N=C/c1c2ccccc2c(/C=N/N=C(\N)S)c2ccccc12` has a Cures (Mus musculus [12]) of 0, an ILS at 300 mg/kg (Mus musculus [35]) of 71% and an ILS at 300 mg/kg (Mus musculus [36]) of 0%.
